In ChEMBL document CHEMBL1153311, “Inhibitory activity of prostaglandin E2 production by the synthetic 2'-hydroxychalcone analogues: Synthesis and SAR study” (Bioorg Med Chem Lett, 2009):

How the values were obtained:
[1] = tested on: RAW264.7; test: Cytotoxicity against mouse RAW264.7 cells assessed as cell viability at 10 uM by MTT assay; format: functional; settings: read-out: Activity
Summary of the method: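 RAW 264.7 mouse macrophage-like cells tested with or without LPS; viability read by MTT assay and reported as percent cell […]; values are the mean of three experiments.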

[2] = biological target: T1, Prostaglandin G/H synthase 2 (Mus musculus, UniProt Q05769); test: Inhibition of COX2-mediated PGE2 production in LPS-stimulated mouse RAW264.7 cells by enzyme immunoassay
T1 sequence (Q05769 whole entry): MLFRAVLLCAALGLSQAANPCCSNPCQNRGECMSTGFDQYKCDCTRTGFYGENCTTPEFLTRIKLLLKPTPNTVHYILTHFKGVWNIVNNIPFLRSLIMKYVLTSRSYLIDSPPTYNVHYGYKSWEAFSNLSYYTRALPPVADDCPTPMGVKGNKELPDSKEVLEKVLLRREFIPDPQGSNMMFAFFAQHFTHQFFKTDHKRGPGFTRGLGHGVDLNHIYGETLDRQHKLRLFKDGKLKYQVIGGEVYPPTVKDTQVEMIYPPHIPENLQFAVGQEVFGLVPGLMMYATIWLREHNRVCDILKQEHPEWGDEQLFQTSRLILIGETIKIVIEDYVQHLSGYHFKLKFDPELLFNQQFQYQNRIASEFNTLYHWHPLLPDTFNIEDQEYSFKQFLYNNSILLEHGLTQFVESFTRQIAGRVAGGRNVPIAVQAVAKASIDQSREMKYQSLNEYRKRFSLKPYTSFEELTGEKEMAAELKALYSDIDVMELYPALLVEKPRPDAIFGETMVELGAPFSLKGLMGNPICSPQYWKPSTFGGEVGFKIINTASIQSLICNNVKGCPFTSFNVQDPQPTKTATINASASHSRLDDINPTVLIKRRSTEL

[3] = biological target: T2, Prostaglandin G/H synthase 2 (Homo sapiens, UniProt P35354); test: Inhibition of COX2
T2 sequence (P35354 whole entry): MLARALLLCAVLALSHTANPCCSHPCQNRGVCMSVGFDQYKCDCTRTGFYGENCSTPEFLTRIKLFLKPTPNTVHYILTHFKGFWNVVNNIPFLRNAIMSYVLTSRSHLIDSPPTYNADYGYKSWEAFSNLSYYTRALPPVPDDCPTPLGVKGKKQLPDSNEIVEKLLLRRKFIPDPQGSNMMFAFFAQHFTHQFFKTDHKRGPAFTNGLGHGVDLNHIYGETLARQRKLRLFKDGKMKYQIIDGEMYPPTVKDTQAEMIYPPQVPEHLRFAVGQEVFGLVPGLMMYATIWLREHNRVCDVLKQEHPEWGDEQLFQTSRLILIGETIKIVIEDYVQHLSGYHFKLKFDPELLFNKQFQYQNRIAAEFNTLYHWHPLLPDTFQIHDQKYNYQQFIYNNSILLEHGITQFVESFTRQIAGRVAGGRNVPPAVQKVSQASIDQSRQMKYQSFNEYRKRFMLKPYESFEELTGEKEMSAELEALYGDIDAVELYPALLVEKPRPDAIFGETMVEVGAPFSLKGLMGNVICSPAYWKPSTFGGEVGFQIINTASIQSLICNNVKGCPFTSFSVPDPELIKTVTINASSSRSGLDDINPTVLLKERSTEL
Summary of the method: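 RAW 264.7 mouse macrophage cells were plated at 2 × 10⁵ cells/well and treated with LPS for 24 h to induce COX-2, then washed. Compounds in DMSO were added in fresh medium containing arachidonic acid for 2 h. PGE₂ released into the medium was measured by EIA, and inhibition was expressed as the mean of three experiments.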

| SMILES | viability at 10 µM [1] [%] | IC50 [2] [µM] | IC50 [3] [µM] |
| --- | --- | --- | --- |
| COc1ccc(/C=C/C(=O)c2ccccc2O)c(OC)c1 | 107 | – | – |
| O=C(/C=C/c1ccc(Cl)cc1)c1ccccc1O | 141 | – | – |
| COc1ccc(/C=C/C(=O)c2ccccc2O)cc1 | 115 | – | – |
| O=C(/C=C/c1ccc(OCc2ccccc2)cc1)c1ccccc1O | 99 | 4.1 | – |
| CSc1ccc(/C=C/C(=O)c2ccccc2O)cc1 | 85 | – | – |
| O=C(/C=C/c1ccc2c(c1)OCO2)c1ccccc1O | 118 | – | – |
| COc1ccc(/C=C/C(=O)c2ccccc2O)cc1OCc1ccccc1 | 102 | – | – |
| Cc1ccc(/C=C/C(=O)c2ccccc2O)cc1 | 152 | – | – |
| O=C(/C=C/c1ccc(OCc2ccccc2)c(OCc2ccccc2)c1)c1ccccc1O | 103 | 4.6 | – |
| O=C(/C=C/c1ccc(-c2ccccc2)cc1)c1ccccc1O | 135 | – | – |
| O=C(/C=C/c1cccc(Br)c1)c1ccccc1O | 90 | – | – |
| O=C(/C=C/c1ccc(Cl)c(Cl)c1)c1ccccc1O | 155 | – | – |
| O=C(/C=C/c1ccc(OC(F)(F)F)cc1)c1ccccc1O | 87 | – | – |
| COc1ccc(/C=C/C(=O)c2ccccc2O)cc1Br | 159 | – | – |
| COc1cccc(/C=C/C(=O)c2ccccc2O)c1OC | 93 | 3.8 | – |
| CC(=O)c1cc(C(C)=O)c2c(=O)cc(-c3ccccc3)oc2c1 | – | – | 2.7 |
| COc1cc(/C=C/C(=O)c2ccccc2O)cc(OC)c1OC | 65 | 6.2 | – |
| O=C(/C=C/c1ccc(Br)cc1)c1ccccc1O | 162 | – | – |
| O=C(/C=C/c1ccccc1)c1ccccc1O [2'-HYDROXYCHALCONE] | 119 | – | – |
| CS(=O)(=O)Nc1ccc([N+](=O)[O-])cc1OC1CCCCC1 [NS-398] | 104 | – | – |
| COc1c(O)cc(O)c2c(=O)cc(-c3ccccc3)oc12 [WOGONIN] | 111 | 1.07 | – |
